Holding throughout (format): functional
For assay [1], the system named is Diutina rugosa. Description: Antifungal activity against Candida rugosa NCIM 3462 at 50 ug/ml after 48 hrs by agar well diffusion method. As to conditions: NCIM 3462, 48 h, read-out: IZ. The method in brief:
(§1)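 Test samples and DMSO controls incubated at 27 °C for 48 h. Inhibition zone diameter measured in mm. Three to four replicates per treatment.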

Assay [2] concerns Aspergillus flavus. Description: Antifungal activity against Aspergillus flavus MTCC 277 at 100 ug/ml after 48 hrs by agar well diffusion method. As to conditions: MTCC 277, 48 h, read-out: IZ. The method in brief: as §1
(A growth-free zone around the sample is the usual read-out of agar diffusion tests.)

Assay [3] deals with Diutina rugosa. Nature of the assay: Antifungal activity against Candida rugosa NCIM 3462 at 100 ug/ml after 48 hrs by agar well diffusion method. Particulars: NCIM 3462, 48 h, read-out: IZ. In outline: as §1
For assay [4], the system named is Staphylococcus epidermidis. Description: Antibacterial activity against Staphylococcus epidermidis MTCC 435 by broth dilution method. In outline:
(§2)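 Broth dilution per NCCL standards; all phosphorus ylides and conjugated alkynes tested in vitro.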

A further assay deals with Staphylococcus aureus. Description: Antibacterial activity against Staphylococcus aureus MTCC 96 by broth dilution method. The method in brief:
as §2
For orientation: Broth dilution looks for growth in wells or tubes with falling amounts of substance.

The subject of another assay is Pseudomonas aeruginosa. Description: Antibacterial activity against Pseudomonas aeruginosa MTCC 741 by broth dilution method. In outline: as §2
Assay [5] concerns Candida albicans. Nature of the assay: Antifungal activity against Candida albicans MTCC 227 at 50 ug/ml after 48 hrs by agar well diffusion method. Particulars: MTCC 227, 48 h, read-out: IZ. In outline: as §1
Another assay concerns Klebsiella pneumoniae. Description: Antibacterial activity against Klebsiella pneumoniae MTCC 618 by broth dilution method. In outline: as §2
A further assay concerns Bacillus subtilis. Description: Antibacterial activity against Bacillus subtilis MTCC 441 by broth dilution method. In outline: as §2
For the next assay, the system named is Escherichia coli. Nature of the assay: Antibacterial activity against Escherichia coli MTCC 443 by broth dilution method. In outline:
as §2

The subject of assay [6] is Aspergillus niger. Description: Antifungal activity against Aspergillus niger MTCC 344 at 50 ug/ml after 48 hrs by agar well diffusion method. As to conditions: MTCC 344, 48 h, read-out: IZ. The method in brief:
as §1

Assay [7] deals with Saccharomyces cerevisiae. Description: Antifungal activity against Saccharomyces cerevisiae MTCC 36 at 100 ug/ml after 48 hrs by agar well diffusion method. Particulars: MTCC 36, 48 h, read-out: IZ. The method in brief: as §1
The test system of assay [8] is Candida albicans. Description: Antifungal activity against Candida albicans MTCC 227 at 100 ug/ml after 48 hrs by agar well diffusion method. Particulars: MTCC 227, 48 h, read-out: IZ. The method in brief:
as §1

For assay [9], the system named is Saccharomyces cerevisiae. Nature of the assay: Antifungal activity against Saccharomyces cerevisiae MTCC 36 at 50 ug/ml after 48 hrs by agar well diffusion method. Particulars: MTCC 36, 48 h, read-out: IZ. The method in brief:
as §1

Assay [10] concerns Aspergillus niger. Nature of the assay: Antifungal activity against Aspergillus niger MTCC 344 at 100 ug/ml after 48 hrs by agar well diffusion method. As to conditions: MTCC 344, 48 h, read-out: IZ. In outline:
as §1

Assay [11] has as its system Aspergillus flavus. Nature of the assay: Antifungal activity against Aspergillus flavus MTCC 277 at 50 ug/ml after 48 hrs by agar well diffusion method. Particulars: MTCC 277, 48 h, read-out: IZ. The method in brief: as §1

Zone of inhibition and MIC data for 14 compounds are collected here from ChEMBL document CHEMBL2424522, “Demonic axe-like conjugated alkynes in combating microbes” (2013).

In brackets after ≈: the same amount, converted by molar mass. Bounds are passed on as bounds.

In the case of `N#CC#Cc1cccnc1Cl`, the zone of inhibition at 50 µg/mL with Diutina rugosa [1] is 23 mm; in the assay with Candida albicans [5], 23 mm; with Aspergillus niger [6], 26 mm; with Saccharomyces cerevisiae [9] it was 0 mm; in the assay on Aspergillus flavus [11], 35 mm. In addition, the zone of inhibition at 100 µg/mL turned out to be 39 mm in the assay with Aspergillus flavus [2]; 29 mm in the assay on Diutina rugosa [3]; 11 mm with Saccharomyces cerevisiae [7]; 28 mm in the assay on Candida albicans [8]; 30 mm in the assay on Aspergillus niger [10]. Also, the MIC in [4] worked out at 50 µg/mL (≈ 308 µM); in the assay with Staphylococcus aureus it was 6.25 µg/mL (≈ 38.4 µM); against Pseudomonas aeruginosa it was 0.78 µg/mL (≈ 4.8 µM); in the assay on Klebsiella pneumoniae, 12.5 µg/mL (≈ 76.9 µM); in the assay with Bacillus subtilis, 3.12 µg/mL (≈ 19.2 µM); against Escherichia coli it was 100 µg/mL (≈ 615 µM).
For `CCOC(=O)C#Cc1ccc(Cl)nc1`, the zone of inhibition at 50 µg/mL came to 10 mm with Diutina rugosa [1]; 15 mm in the assay on Candida albicans [5]; 25 mm in the assay with Aspergillus niger [6]; 25 mm in the assay on Saccharomyces cerevisiae [9]; 20 mm with Aspergillus flavus [11]. Besides, the zone of inhibition at 100 µg/mL was 25 mm in the assay with Aspergillus flavus [2]; 15 mm in the assay on Diutina rugosa [3]; 29 mm with Saccharomyces cerevisiae [7]; 20 mm in the assay on Candida albicans [8]; 29 mm with Aspergillus niger [10]. The MIC in assay [4] stood at 50 µg/mL (≈ 239 µM); with Staphylococcus aureus, 1.56 µg/mL (≈ 7.44 µM); with Pseudomonas aeruginosa it was 0.78 µg/mL (≈ 3.72 µM); with Klebsiella pneumoniae, 6.25 µg/mL (≈ 29.8 µM); against Bacillus subtilis it was 6.25 µg/mL (≈ 29.8 µM); against Escherichia coli it was 100 µg/mL (≈ 477 µM).
`CCOC(=O)C(C(=O)c1ccc(Cl)nc1)=P(c1ccccc1)(c1ccccc1)c1ccccc1`: the zone of inhibition at 100 µg/mL in the assay with Aspergillus flavus [2], in the assay on Diutina rugosa [3], in the assay with Saccharomyces cerevisiae [7], with Candida albicans [8] and in the assay with Aspergillus niger [10] was 0 mm throughout. The MIC (in assay [4]; against Staphylococcus aureus; in the assay with Pseudomonas aeruginosa; against Klebsiella pneumoniae; against Bacillus subtilis; with Escherichia coli) was more than 150 µg/mL in each case.
Take `CCOC(=O)C#CC(C)(C)C`: the zone of inhibition at 50 µg/mL in the assay on Diutina rugosa [1], in the assay with Candida albicans [5], in the assay on Aspergillus niger [6], with Saccharomyces cerevisiae [9] and with Aspergillus flavus [11] was 0 mm each time. Further, the zone of inhibition at 100 µg/mL in the assay with Aspergillus flavus [2], in the assay with Diutina rugosa [3], with Saccharomyces cerevisiae [7], in the assay on Candida albicans [8] and in the assay with Aspergillus niger [10] was 0 mm each time. Besides, the MIC (in [4]; in the assay on Staphylococcus aureus; in the assay with Pseudomonas aeruginosa; against Klebsiella pneumoniae; against Bacillus subtilis; with Escherichia coli) was more than 150 µg/mL throughout.
As to `CC(C)OC(=O)C(C(=O)c1cc(F)c(Cl)nc1Cl)=P(c1ccccc1)(c1ccccc1)c1ccccc1`, the zone of inhibition at 100 µg/mL in the assay on Aspergillus flavus [2], in the assay with Diutina rugosa [3], with Saccharomyces cerevisiae [7], with Candida albicans [8] and with Aspergillus niger [10] was 0 mm throughout. Further, the MIC (in assay [4]; against Staphylococcus aureus; against Pseudomonas aeruginosa; against Klebsiella pneumoniae; in the assay with Bacillus subtilis; against Escherichia coli) was more than 150 µg/mL each time.
As to `C[C@@H]1[C@H](O)[C@@H](C)/C=C/C=C/C=C/C=C/C=C/C=C/C=C/[C@H](O[C@@H]2O[C@H](C)[C@@H](O)[C@H](N)[C@@H]2O)C[C@@H]2O[C@](O)(C[C@@H](O)C[C@@H](O)[C@H](O)CC[C@@H](O)C[C@@H](O)CC(=O)O[C@H]1C)C[C@H](O)[C@H]2C(=O)O` [AMPHOTERICIN B], the zone of inhibition at 50 µg/mL with Diutina rugosa [1] is 21 mm; in the assay on Candida albicans [5] it was 23.5 mm; in the assay with Aspergillus niger [6], 25 mm; with Saccharomyces cerevisiae [9], 22 mm; in the assay with Aspergillus flavus [11], 25 mm.
In the case of `CC(C)OC(=O)C(C(=O)C(C)(C)C)=P(c1ccccc1)(c1ccccc1)c1ccccc1`, the zone of inhibition at 100 µg/mL in the assay on Aspergillus flavus [2], in the assay on Diutina rugosa [3], in the assay on Saccharomyces cerevisiae [7], in the assay on Candida albicans [8] and in the assay with Aspergillus niger [10] was 0 mm throughout. Further, the MIC (in assay [4]; in the assay with Staphylococcus aureus; in the assay on Pseudomonas aeruginosa; in the assay on Klebsiella pneumoniae; in the assay with Bacillus subtilis; against Escherichia coli) was more than 150 µg/mL in each case.
As to `N#CC(C(=O)c1cc(F)c(Cl)nc1Cl)=P(c1ccccc1)(c1ccccc1)c1ccccc1`, the zone of inhibition at 100 µg/mL with Aspergillus flavus [2], in the assay on Diutina rugosa [3], with Saccharomyces cerevisiae [7], in the assay on Candida albicans [8] and in the assay with Aspergillus niger [10] was 0 mm in each case. Also, the MIC (in assay [4]; in the assay with Staphylococcus aureus; in the assay on Pseudomonas aeruginosa; with Klebsiella pneumoniae; against Bacillus subtilis; against Escherichia coli) was more than 150 µg/mL each time.
Turning to `CCOC(=O)C(C(=O)c1cccnc1Cl)=P(c1ccccc1)(c1ccccc1)c1ccccc1`, the zone of inhibition at 100 µg/mL with Aspergillus flavus [2], in the assay with Diutina rugosa [3], in the assay on Saccharomyces cerevisiae [7], in the assay on Candida albicans [8] and in the assay with Aspergillus niger [10] was 0 mm in each case. Besides, the MIC (in assay [4]; against Staphylococcus aureus; against Pseudomonas aeruginosa; against Klebsiella pneumoniae; in the assay with Bacillus subtilis; in the assay with Escherichia coli) was more than 150 µg/mL in each case.
`N#CC(C(=O)c1ccco1)=P(c1ccccc1)(c1ccccc1)c1ccccc1`: the zone of inhibition at 100 µg/mL with Aspergillus flavus [2], in the assay on Diutina rugosa [3], in the assay with Saccharomyces cerevisiae [7], in the assay on Candida albicans [8] and in the assay on Aspergillus niger [10] was 0 mm each time. The MIC (in assay [4]; against Staphylococcus aureus; in the assay on Pseudomonas aeruginosa; in the assay with Klebsiella pneumoniae; in the assay on Bacillus subtilis; in the assay on Escherichia coli) was more than 150 µg/mL throughout.
For `CC(C)OC(=O)C(C(=O)c1ccco1)=P(c1ccccc1)(c1ccccc1)c1ccccc1`, the zone of inhibition at 100 µg/mL in the assay on Aspergillus flavus [2], with Diutina rugosa [3], in the assay with Saccharomyces cerevisiae [7], with Candida albicans [8] and with Aspergillus niger [10] was 0 mm in each case. Also, the MIC (in assay [4]; against Staphylococcus aureus; in the assay on Pseudomonas aeruginosa; with Klebsiella pneumoniae; against Bacillus subtilis; with Escherichia coli) was more than 150 µg/mL in each case.
Take `N#CC(C(=O)c1ccc(Cl)nc1)=P(c1ccccc1)(c1ccccc1)c1ccccc1`: the zone of inhibition at 100 µg/mL in the assay on Aspergillus flavus [2], with Diutina rugosa [3], in the assay with Saccharomyces cerevisiae [7], in the assay on Candida albicans [8] and with Aspergillus niger [10] was 0 mm each time. Further, the MIC (in [4]; against Staphylococcus aureus; in the assay with Pseudomonas aeruginosa; against Klebsiella pneumoniae; in the assay on Bacillus subtilis; in the assay with Escherichia coli) was more than 150 µg/mL throughout.
With `N#CC(C(=O)c1cccnc1Cl)=P(c1ccccc1)(c1ccccc1)c1ccccc1`, the zone of inhibition at 100 µg/mL with Aspergillus flavus [2], with Diutina rugosa [3], in the assay on Saccharomyces cerevisiae [7], in the assay with Candida albicans [8] and with Aspergillus niger [10] was 0 mm in each case. Besides, the MIC (in assay [4]; in the assay on Staphylococcus aureus; in the assay on Pseudomonas aeruginosa; against Klebsiella pneumoniae; against Bacillus subtilis; with Escherichia coli) was more than 150 µg/mL each time.
`CCOC(=O)C(C(=O)c1cc(F)c(Cl)nc1Cl)=P(c1ccccc1)(c1ccccc1)c1ccccc1`: the zone of inhibition at 100 µg/mL in the assay on Aspergillus flavus [2], in the assay on Diutina rugosa [3], in the assay on Saccharomyces cerevisiae [7], in the assay on Candida albicans [8] and in the assay with Aspergillus niger [10] was 0 mm in each case. Moreover, the minimum inhibitory concentration (MIC) (in assay [4]; against Staphylococcus aureus; in the assay with Pseudomonas aeruginosa; with Klebsiella pneumoniae; in the assay with Bacillus subtilis; against Escherichia coli) was more than 150 µg/mL throughout.

A word on the MIC: it is the least concentration at which growth counts as inhibited. Read a high MIC as a less susceptible organism.
